Screens as filed in PubChem BioAssay.
hIAP block – blocks human intestinal alkaline phosphatase. P09923. purified IAP, CDP-Star luminescence, 30 min. inhibition, % at 10 µM. hit rate 0.12% among 330,000;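 active = inhibition reaching a set limit with compound at 10 µM in the primary screen, cut at about 35% in these data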
Target sequence (P09923 whole entry, looked up): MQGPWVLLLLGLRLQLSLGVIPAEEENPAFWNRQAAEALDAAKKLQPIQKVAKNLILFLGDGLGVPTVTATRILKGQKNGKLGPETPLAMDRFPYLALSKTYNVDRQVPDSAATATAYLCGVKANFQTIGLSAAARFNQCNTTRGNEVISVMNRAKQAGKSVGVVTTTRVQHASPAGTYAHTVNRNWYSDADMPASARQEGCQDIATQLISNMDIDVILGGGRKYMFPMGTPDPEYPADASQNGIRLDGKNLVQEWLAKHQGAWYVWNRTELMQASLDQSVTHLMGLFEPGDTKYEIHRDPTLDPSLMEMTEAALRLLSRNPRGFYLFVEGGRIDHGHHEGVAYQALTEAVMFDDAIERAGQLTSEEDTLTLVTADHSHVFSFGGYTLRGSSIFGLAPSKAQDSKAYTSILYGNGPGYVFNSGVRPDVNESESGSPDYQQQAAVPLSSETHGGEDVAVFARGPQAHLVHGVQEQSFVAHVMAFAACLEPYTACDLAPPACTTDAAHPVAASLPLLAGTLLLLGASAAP
bIAP activator – increases bovine intestinal alkaline phosphatase activity | hit rate 0.17% among 200,000 | AID 1016 | activation factor at 20 µM | purified bovine IAP, CDP-star luminescence, 30 min; stronger effect = higher value; fold of DMSO-control signal, blank-subtracted;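 active = activation factor of 2 or more at 20 µM, a signal rise over negative controls twice the positive control's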
mIAP block – mouse IAP inhibition; purified mouse IAP, CDP-Star luminescence, 30 min; hit rate 0.2% among 330,000; inhibition, % at 10 µM;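 active = inhibition of at least 40% at 10 µM in the primary screen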
hIAP activ – increases human intestinal alkaline phosphatase activity. hit rate 0.16% among 330,000. purified human IAP, CDP-Star luminescence, 30 min; stronger effect = higher value; 1 = vehicle-only enzyme, 0 = enzyme-free background. activation factor at 10 µM. AID 2524. P09923;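 active = activation factor of the enzyme at least 2-fold when tested at 20 µM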
mIAP act – mouse IAP activation; hit rate 0.24% among 330,000; AID 2805; muIAP, CDP-Star luminescence, 30 min; stronger effect = higher value; 1 = vehicle-only enzyme signal, 0 = enzyme-free wells; activation factor at 10 µM;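 active = activation factor of at least 2 at 20 µM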
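System: mouse IAP enzyme. Reagent: CDP-Star chemiluminescent phosphatase substrate. Benchmarks: DMSO wells, no-enzyme wells. Times: 30 min enzyme-substrate-compound incubation at room temperature. Detection: luminescence from enzymatic CDP-Star hydrolysis. Doses: test compounds delivered from DMSO solution.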
bIAP inhibitor – blocks bovine intestinal alkaline phosphatase activity; purified bovine IAP, CDP-star luminescence, 30 min; inhibition, % at 20 µM; 190,000 tested, under 10 active;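 active = over 50% inhibition of intestinal alkaline phosphatase at 20 µM in the single-dose screen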
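Assay system – bovine IAP enzyme · Quantity – bovine IAP at 1/65,000,000 final dilution · Detection – CDP-star luminescence signal · Times – 30 min reaction at room temperature · Also added – CDP-star substrate at 30 µM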
mIAP inh conf – mouse IAP inhibition confirmation; shares compounds with mIAP block; hit rate 4.7% among 11,000; purified mouse IAP, CDP-Star luminescence, 30 min; inhibition, % at 10 µM;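 active = inhibition of at least 40% at 10 µM in either of the two replicates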
Of the large screens only hits and unclear results are named; the others gave an inactive call (follow-up assays come after a bar, where shown). Most compounds without a hit are left out; they make up all but 0.77% or so of the library.

CCOC(=O)/C(O)=C(\C#N)c1nc2ccccc2[nH]1	none
COc1ccc(OC)c(NC(=O)CCNS(=O)(=O)c2ccc3[nH]c(=O)oc3c2)c1	mIAP block 47 (no result: bIAP activator, bIAP inhibitor) | mIAP inh conf 62
C[C@@H]1O[C@@H](OC2C(O)C(OCCc3ccc(O)c(O)c3)OC(CO)C2OC(=O)/C=C/c2ccc(O)c(O)c2)[C@H](O)[C@H](O)[C@H]1O (some centres undefined)	mIAP block 46 (no result: bIAP activator, bIAP inhibitor) | mIAP inh conf 42
FC(F)Oc1ccc(NC(=S)NC2CCSc3ccccc32)cc1 (centres undefined)	mIAP act 5.1 (no result: bIAP activator, bIAP inhibitor) | mIAP inh conf inactive
O=C(NCCS(=O)(=O)N1CCN(c2cccc(Cl)c2)CC1)c1ccc2c(c1)OCO2	none (no result: bIAP activator, bIAP inhibitor)
CCc1cc(Cn2nc(-c3ccccc3)cc2C(=O)NCc2ccccc2OC)on1	mIAP act 2.6 (no result: bIAP activator, bIAP inhibitor) | mIAP inh conf inactive
CCOc1cc(/C=C2\SC(=S)N(Nc3ccccc3)C2=O)ccc1O	mIAP block 44 | mIAP inh conf 47
C#CCOCCOCCOCCNc1nc(N2CCN(C(=O)CCCCCCCCCCNC(=O)[C@H]([C@@H](C)CC)n3cc(CCCCN=C(N)N)nn3)CC2)nc(N2CCN(C(=O)CCCCCCCCCCNC(=O)[C@H](CCCCN)n3cc(C[C@@H](C)CC)nn3)CC2)n1	mIAP act 4 (no result: bIAP activator, bIAP inhibitor) | mIAP inh conf inactive
COc1ccccc1CNC(=O)c1cc(-c2ccccc2)nn1Cc1cc(C)no1	none (no result: bIAP activator, bIAP inhibitor)
COc1cc(NC(=O)NC2Cc3ccccc3C2)cc(OC)c1	mIAP act 3.4 (no result: bIAP activator, bIAP inhibitor) | mIAP inh conf inactive
CCOc1ccc(N2CSC3=C(C#N)C(c4ccco4)CC(=O)N3C2)cc1 (centres undefined)	mIAP block 74 | mIAP inh conf 81
Cc1ccc(N/C(N)=N/c2nc(C)cc(N3CCCCC3)n2)c(C)c1	bIAP activator 8.4, hIAP activ 3.1, mIAP act 3.7 | mIAP inh conf inactive
C#CCOCCOCCOCCNc1nc(N2CCN(C(=O)CCCCCCCCCCNC(=O)[C@H](CCCCN)n3cc(C)nn3)CC2)nc(N2CCN(C(=O)CCCCCCCCCCNC(=O)[C@H](CCCN=C(N)N)n3cc(C[C@@H](C)CC)nn3)CC2)n1	mIAP act 3.1 (no result: bIAP activator, bIAP inhibitor) | mIAP inh conf inactive
O=C1CC(NS(=O)(=O)c2ccccc2F)CN1c1ccc2c(c1)OCCO2 (centres undefined)	none (no result: bIAP activator, bIAP inhibitor)
COCCOn1c(SCCOC)nc2ccccc2c1=O	none (no result: bIAP activator, bIAP inhibitor)
CCOC(=O)C[C@H]1c2ccc(C(F)(F)F)cc2S(=O)(=O)N1C(C)C	none (no result: bIAP activator, bIAP inhibitor)
COc1cccc(CC(=O)NC2CCSc3ccccc32)c1 (centres undefined)	none (no result: bIAP activator, bIAP inhibitor)
CNC(=O)C1CN(C(=O)c2cccc(S(=O)(=O)N3c4ccccc4CC3C)c2)c2ccccc2O1 (centres undefined)	none (no result: bIAP activator, bIAP inhibitor)
CSCC[C@H](NC(=O)C1CCN(S(=O)(=O)c2ccc(C)cc2C)CC1)c1nc2ccccc2[nH]1	mIAP act 2.6 (no result: bIAP activator, bIAP inhibitor) | mIAP inh conf inactive
Cc1ccc(CNC(=O)c2cc(-c3ccccc3)nn2Cc2cc(C)no2)cc1	mIAP act 2.2 (no result: bIAP activator, bIAP inhibitor) | mIAP inh conf inactive
CN(C)c1ccc(C(C(=O)NC2CCCC2)N(C(=O)c2ccco2)C2CC2)cc1 (centres undefined)	none (no result: bIAP activator, bIAP inhibitor)
N#Cc1c(SCC(=O)Nc2nncs2)sc2c(O)cc(=O)[nH]c12	mIAP block 57 (no result: bIAP activator, bIAP inhibitor) | mIAP inh conf 70
CC1CCC(NS(=O)(=O)c2ccc(Cl)nc2)CC1 (centres undefined)	none (no result: bIAP activator, bIAP inhibitor)
Cc1ccc(S(=O)(=O)N2CCN(C(=O)Cn3nc(C(=O)O)c4ccccc4c3=O)CC2)cc1	none (no result: bIAP activator, bIAP inhibitor)
COCCSc1ccccc1C(=O)N1CCc2ccccc21	none (no result: bIAP activator, bIAP inhibitor)
CC(=O)Nc1ccc(S(=O)(=O)Nc2nc3ccccc3nc2Nc2ccc(C(=O)O)c(O)c2)cc1	mIAP block 42 (no result: bIAP activator, bIAP inhibitor) | mIAP inh conf 50
COc1ccccc1NC(=O)CCNS(=O)(=O)c1ccc2[nH]c(=O)oc2c1	mIAP block 41 (no result: bIAP activator, bIAP inhibitor) | mIAP inh conf 74
O=C(CCN1C(=O)C2CC=CCC2C1=O)Nc1cccc(Cl)c1 (centres undefined)	none (no result: bIAP activator, bIAP inhibitor)
CC(Cc1ccccc1)NC(=O)CN1C(=O)c2ccccc2S1(=O)=O (centres undefined)	none (no result: bIAP activator, bIAP inhibitor)
N=C1S/C(=C\c2ccco2)C(=O)N1c1nccs1	mIAP block 60 | mIAP inh conf 65
Cc1ccc(/C=C2/SC(=O)NC2=S)o1	mIAP block 45 | mIAP inh conf 63
COCCNc1nc(-c2cc(C)c(C)cc2C)cs1	none
Oc1ccc(C=Nc2ccccc2-c2nc3ccccc3[nH]2)cc1	none
COC(=O)C1=C[C@@H](C(=O)OC)[C@@H]2C3=C(C(=O)[C@]2(C)NC(=O)c2ccccc2)[C@H](C)n2c(=O)n(-c4ccccc4)c(=O)n2[C@@H]3C1	none (no result: bIAP activator, bIAP inhibitor)
S=C(NCCC(c1ccccc1)c1ccccc1)Nc1cccc(Cl)c1	mIAP act 4.1 | mIAP inh conf inactive
CCOC(=O)Cc1nnc2c(Nc3ccc(Cl)cc3)nc3nonc3n12	none | mIAP inh conf 37
O=C(N/N=C/c1ccc[nH]1)c1ccc2c(c1)OCO2	mIAP block 50 | mIAP inh conf 64
O=C(O)c1cc2c(cc1NC(=O)C1CCCC1)OCCO2	none (no result: bIAP activator, bIAP inhibitor)
